# Measurements from different studies.
# Each line is one published result; the experiments were not run side by side.
# Observed: metabolic stability
# Species: mouse
SMILES,sample,tested at,pH,half-life
CC(C)(C)OC(=O)N1CCC(Oc2ccc3c(=O)c4c(Cl)cc(F)cc4[nH]c3c2)CC1,liver microsomes,1 µM,pH 7.4,> 60 min
Cc1cc(-c2ccnc3[nH]cc(F)c23)cc(F)c1[C@@]1(O)[C@H](C)CN(C2CCS(=O)(=O)CC2)C[C@@H]1C,liver microsomes,,,45.9 min
OCc1ccc(-c2nn(Cc3ccccc3)c3ccccc23)o1,liver microsomes,,,3 min
O=C1CCC(N2Cc3cc(C4CCN(Cc5ccccc5)CC4)ccc3C2=O)C(=O)N1 (stereo not drawn),liver microsomes,1 µM,,> 60 min
Cc1cc(-c2ccnc3[nH]cc(F)c23)cc(F)c1[C@@]1(O)[C@H](C)CN(C2COC2)C[C@@H]1C,liver microsomes,,,1.7 min
COCC(=O)OCc1cc2[nH]c(=S)n(Cc3cccnc3)c(=O)c2cc1Cl,liver microsomes,1 µM,pH 7.4,< 5 min
CCN(CC)CCNC(=O)c1c(C)[nH]c(/C=C2\C(=O)Nc3ccc(F)cc32)c1C,liver microsomes,1 µM,,12.6 min
Cc1ccc(CCC(=O)Nc2nnc(S(N)(=O)=O)s2)cc1,liver microsomes,,,> 120 min
O=c1c2c([nH]c3cc(Oc4ccc(OC(F)(F)F)cc4)c(F)cc13)CCCC2,liver microsomes,1 µM,pH 7.4,13.2 min
C=CCn1c(=O)c2cnc(Nc3ccc(N4CCN(C)CC4)cc3)nc2n1-c1ccc2c(n1)[C@@](O)(CC)CC2,hepatocytes,,,91 min
NS(=O)(=O)c1nnc(NC(=O)CCC2CCC(F)(F)CC2)s1,liver microsomes,,,> 120 min
O=c1c2c([nH]c3c(Oc4ccc(OC(F)(F)F)cc4)cccc13)CCCC2,liver microsomes,1 µM,pH 7.4,> 60 min
O=C(O)Cc1ccccc1Nc1c(Cl)cccc1Cl,liver microsomes,,,44.4 min
O=c1c2cc(Cl)c(CO)cc2[nH]c(=S)n1Cc1cccnc1,liver microsomes,1 µM,pH 7.4,29.5 min
O=c1c2ccc(Oc3ccc(OC(F)(F)F)cc3)cc2[nH]c2ccc(Cl)c(F)c12,liver microsomes,1 µM,pH 7.4,> 60 min
Cc1cc(-c2ccnc3[nH]cc(F)c23)cc(F)c1[C@@]1(O)[C@H](C)CNC[C@@H]1C,liver microsomes,,,18.9 min
O=c1c2ccc(OCc3ccc(OC(F)(F)F)cc3)cc2[nH]c2cc(Cl)cc(F)c12,liver microsomes,1 µM,pH 7.4,> 60 min
Nc1nnc(-c2ccccc2O)cc1N1CCN(Cc2ccc(N3CCN(CCOc4cccc5c4C(=O)N(C4CCC(=O)NC4=O)C5=O)CC3)c(F)c2)CC1 (stereo not drawn),liver microsomes,1 mM,,46 min
C[C@@H]1CNC[C@H](C)[C@@]1(O)c1ccc(-c2ccnc3[nH]cc(F)c23)cc1,liver microsomes,,,49 min
O=c1c2cc(Cl)ccc2[nH]c(=S)n1Cc1ccc(-c2nnn[nH]2)nc1,liver microsomes,1 µM,pH 7.4,> 186 min
COc1ccc(Cn2cc(CO[C@@H]3O[C@H]4[C@H](OC[C@H]4O)[C@H]3O)nn2)cc1,liver microsomes,,,120 min
NC1=NN(c2ccc(Oc3ccccc3)c(S(=O)(=O)O)c2)C(=O)C1,liver microsomes,1 µM,,51.2 min
CC(C)(C)OC(=O)N1CCC(Oc2ccc3c(=O)c4c(F)cc(Cl)cc4[nH]c3c2)C1 (stereo not drawn),liver microsomes,1 µM,pH 7.4,> 60 min
Cc1c(C)n(Cc2cccc(OC(C)(C)C(=O)O)c2)c2ccc(C(=O)N[C@@H](C)c3ccc(C(C)(C)C)cc3)cc12,liver microsomes,,,> 60 min
Cc1[nH]c(C)c(S(=O)(=O)Nc2ccc(C(F)(F)F)c(Cl)c2Cl)c1C(=O)N1CCC(F)(F)C1,liver microsomes,,,44 min
O=c1c2ccc(Oc3ccc(OC(F)(F)F)cc3)cc2[nH]c2ccc(F)c(Cl)c12,liver microsomes,1 µM,pH 7.4,> 60 min
Cc1cc(-c2ccnc3[nH]cc(F)c23)cc(F)c1[C@@]1(O)[C@H](C)CN(C(=O)CN)C[C@@H]1C,liver microsomes,,,84.1 min
O=c1c2cccc(Oc3ccc(OC(F)(F)F)cc3)c2[nH]c2cc(Cl)cc(F)c12,liver microsomes,1 µM,pH 7.4,> 60 min
Cc1cc(-c2ccnc3[nH]cc(F)c23)cc(F)c1[C@@]1(O)[C@H](C)CN(C)C[C@@H]1C,liver microsomes,,,1.7 min
CN(C)CC(=O)OCc1cc2[nH]c(=S)n(Cc3cccnc3)c(=O)c2cc1Cl,liver microsomes,1 µM,pH 7.4,< 5 min
